Measurements reported in paper PMC5696082 (Analytical biochemistry, 2017).

Key:
hCE1 [1] = target: T1, hCE1 (Homo sapiens, UniProt P23141); assay: Potency of esterase inhibitors, hCE1; type: biochemical
T1 sequence (P23141 18-567): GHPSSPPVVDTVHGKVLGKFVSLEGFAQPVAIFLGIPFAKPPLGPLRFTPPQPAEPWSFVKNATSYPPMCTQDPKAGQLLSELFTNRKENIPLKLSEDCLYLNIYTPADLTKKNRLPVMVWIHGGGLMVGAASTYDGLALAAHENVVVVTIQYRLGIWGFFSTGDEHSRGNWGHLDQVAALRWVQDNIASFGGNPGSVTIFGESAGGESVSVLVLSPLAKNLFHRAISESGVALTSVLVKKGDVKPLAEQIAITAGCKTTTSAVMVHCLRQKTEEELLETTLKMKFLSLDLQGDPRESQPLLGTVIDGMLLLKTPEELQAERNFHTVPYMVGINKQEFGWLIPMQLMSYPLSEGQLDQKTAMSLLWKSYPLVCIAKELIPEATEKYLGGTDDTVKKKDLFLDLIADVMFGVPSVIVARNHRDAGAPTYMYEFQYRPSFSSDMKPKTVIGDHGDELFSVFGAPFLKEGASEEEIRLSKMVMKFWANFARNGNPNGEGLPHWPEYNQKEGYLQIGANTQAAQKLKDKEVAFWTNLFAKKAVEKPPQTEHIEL

hCE2 [2] = target: T2, hCE2 (Homo sapiens, UniProt O00748); assay: Potency of esterase inhibitors, hCE2; type: biochemical
T2 sequence (O00748 27-559): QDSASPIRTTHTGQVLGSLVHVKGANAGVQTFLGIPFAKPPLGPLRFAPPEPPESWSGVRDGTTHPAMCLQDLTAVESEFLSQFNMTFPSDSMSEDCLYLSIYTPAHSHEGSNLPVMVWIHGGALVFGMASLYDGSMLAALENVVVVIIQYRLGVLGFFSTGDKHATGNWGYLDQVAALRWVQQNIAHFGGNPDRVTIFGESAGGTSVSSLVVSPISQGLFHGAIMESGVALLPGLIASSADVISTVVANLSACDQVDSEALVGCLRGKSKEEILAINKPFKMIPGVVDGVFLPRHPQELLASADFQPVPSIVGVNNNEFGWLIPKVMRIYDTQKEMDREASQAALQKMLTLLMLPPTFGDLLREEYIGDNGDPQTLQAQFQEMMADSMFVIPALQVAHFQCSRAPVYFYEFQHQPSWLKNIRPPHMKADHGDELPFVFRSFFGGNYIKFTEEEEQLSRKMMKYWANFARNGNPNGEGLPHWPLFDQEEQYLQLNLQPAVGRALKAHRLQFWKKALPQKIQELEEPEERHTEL

hCE3 [3] = target: T3, hCE3 (Homo sapiens, UniProt Q6UWW8); assay: Potency of esterase inhibitors, hCE3; type: biochemical
T3 sequence (Q6UWW8 27-571): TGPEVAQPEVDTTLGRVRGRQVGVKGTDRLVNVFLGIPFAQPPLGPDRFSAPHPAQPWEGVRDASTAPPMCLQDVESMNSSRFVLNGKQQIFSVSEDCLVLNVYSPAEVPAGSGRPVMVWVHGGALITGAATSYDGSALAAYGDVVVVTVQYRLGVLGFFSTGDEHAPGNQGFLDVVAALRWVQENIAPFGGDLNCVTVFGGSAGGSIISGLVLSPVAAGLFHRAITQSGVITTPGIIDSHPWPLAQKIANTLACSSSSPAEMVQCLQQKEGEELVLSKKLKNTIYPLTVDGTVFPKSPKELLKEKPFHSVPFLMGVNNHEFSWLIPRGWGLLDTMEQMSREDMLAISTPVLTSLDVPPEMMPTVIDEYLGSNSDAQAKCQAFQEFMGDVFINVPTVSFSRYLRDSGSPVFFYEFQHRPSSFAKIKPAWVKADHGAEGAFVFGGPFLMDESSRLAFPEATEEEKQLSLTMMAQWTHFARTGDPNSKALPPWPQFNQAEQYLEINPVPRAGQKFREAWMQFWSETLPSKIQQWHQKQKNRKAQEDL

AADAC = target: T4, AADAC (Homo sapiens, UniProt P22760); assay: Potency of esterase inhibitors, AADAC; type: biochemical
T4 sequence (P22760 1-399): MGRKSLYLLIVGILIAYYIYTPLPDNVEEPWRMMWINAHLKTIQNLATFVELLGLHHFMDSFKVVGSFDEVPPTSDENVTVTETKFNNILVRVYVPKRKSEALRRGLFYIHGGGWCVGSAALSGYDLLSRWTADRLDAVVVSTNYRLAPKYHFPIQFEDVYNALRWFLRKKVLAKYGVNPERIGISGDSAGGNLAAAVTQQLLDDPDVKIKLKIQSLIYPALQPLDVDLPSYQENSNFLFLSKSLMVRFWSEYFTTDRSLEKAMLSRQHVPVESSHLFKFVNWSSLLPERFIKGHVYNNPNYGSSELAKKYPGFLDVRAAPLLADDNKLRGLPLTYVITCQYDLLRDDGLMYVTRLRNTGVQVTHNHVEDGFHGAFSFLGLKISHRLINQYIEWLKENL

FAAH [4] = target: T5, FAAH (Homo sapiens, UniProt O00519); assay: Potency of esterase inhibitors, FAAH; type: biochemical
T5 sequence (O00519 1-579): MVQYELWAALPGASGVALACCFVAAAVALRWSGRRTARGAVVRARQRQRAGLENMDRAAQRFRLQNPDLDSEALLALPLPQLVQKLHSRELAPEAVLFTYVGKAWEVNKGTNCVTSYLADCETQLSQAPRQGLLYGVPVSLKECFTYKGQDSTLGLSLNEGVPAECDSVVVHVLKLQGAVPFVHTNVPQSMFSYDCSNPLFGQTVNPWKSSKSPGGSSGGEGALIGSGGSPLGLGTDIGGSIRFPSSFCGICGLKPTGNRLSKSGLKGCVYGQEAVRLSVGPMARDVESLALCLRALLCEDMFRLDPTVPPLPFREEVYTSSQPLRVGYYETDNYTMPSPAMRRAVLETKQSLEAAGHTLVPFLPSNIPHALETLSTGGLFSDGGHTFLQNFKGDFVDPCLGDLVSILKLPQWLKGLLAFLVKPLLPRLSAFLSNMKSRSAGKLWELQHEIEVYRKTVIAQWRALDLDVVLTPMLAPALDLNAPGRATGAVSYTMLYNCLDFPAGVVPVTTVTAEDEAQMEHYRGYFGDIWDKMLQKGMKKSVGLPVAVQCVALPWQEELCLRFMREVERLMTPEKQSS

PON1 = PON1 (Homo sapiens, UniProt P27169); assay: Potency of esterase inhibitors, PON1; type: biochemical
Procedure, shortened: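 PON1 used as crude lysate of baculovirus-infected insect cells in PBS. Added to 2-fold serial inhibitor dilutions (top concentration at most 100 µM) and preincubated 5 min. Cyanohydrin ester substrate then added to 50 µM final, DMSO ≤2%, in 100 mM phosphate pH 8, 0.1 mg/mL BSA, 37°C. Fluorescence (ex 330/em 465 nm) read kinetically for 10 min. IC50 from linear regression of log[inhibitor] against % remaining activity; triplicates, single experiment.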

hCE1 [5] = target: T1, hCE1; assay: Specific activity of hCE1 towards substrates; type: biochemical
Procedure, shortened: (§1)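 Enzymes expressed in baculovirus-infected High Five cells: hCE1 CHAPS-solubilised from the 100,000 g pellet, then DEAE-purified; hCE2/hCE3 crude soluble fraction; FAAH crude insoluble fraction. Substrate added to 50 µM final in 100 mM sodium phosphate pH 8.0, 0.1 mg/mL BSA, 1% DMSO. Fluorescence read every 30 s for ≥10 min at 37°C. Rates corrected for estimated purity: hCE1 25%, hCE2 4%, hCE3 3.5% (3% in footnotes), FAAH 6.9%. Triplicates.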

hCE2 [6] = target: T2, hCE2; assay: Specific activity of hCE2 towards substrates; type: biochemical
Procedure, shortened: as §1

hCE3 [7] = target: T3, hCE3; assay: Specific activity of hCE3 towards substrates; type: biochemical
Procedure, shortened: as §1

FAAH [8] = target: T5, FAAH; assay: Specific activity of FAAH towards substrates; type: biochemical; conditions: Table 2; [S] = 50 µM, 37°C, pH 8; estimated 6.9% purity
Procedure, shortened: as §1

hCE1 [9] = target: T1, hCE1; assay: Limit of detection and quantification for hCE1 using partially purified enzyme; type: biochemical; conditions: [S] = 50 µM; for LOD for hCE1: S/N > 3; for LOQ for hCE1: S/N > 9
Procedure, shortened: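 Partially purified recombinant hCE1, without any matrix, diluted into wells with substrate at 50 µM. Assay run in 100 mM sodium phosphate, pH 8, 0.1 mg/mL BSA, 1% DMSO, at 37°C. S/N taken as mean signal of enzyme wells over the SD of […], quadruplicates in one experiment. LOD set as the lowest level with S/N > 3; LOQ as S/N > 9.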

[10] = Background hydrolysis of substrates in phosphate buffer; type: physicochemical; conditions: phosphate buffer 100 mM, pH 8, 0.1 mg/mL BSA
Intestine S9 = assay: Substrate hydrolysis by pooled tissue S9, intestine; type: biochemical, human
Procedure, shortened: (§2)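 Commercial pooled human tissue S9 fraction added to substrate at 50 µM final in 100 mM sodium phosphate, pH 8.0, 0.1 mg/mL BSA. Fluorescence monitored every 30 s for at least 10 min at 37°C. Specific activity given as the mean of triplicates in one experiment, or mean ± standard deviation of 3 independent experiments run in triplicate.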

Kidney S9 = assay: Substrate hydrolysis by pooled tissue S9, kidney; type: biochemical, human
Procedure, shortened: as §2

Liver S9 = assay: Substrate hydrolysis by pooled tissue S9, liver; type: biochemical, human
Procedure, shortened: as §2

Lung S9 = assay: Substrate hydrolysis by pooled tissue S9, lung; type: biochemical, human
Procedure, shortened: as §2

[11] = Kinetic mode (30 s intervals for 30 minutes)

Chain of PON1 (P27169 whole entry, species assumed): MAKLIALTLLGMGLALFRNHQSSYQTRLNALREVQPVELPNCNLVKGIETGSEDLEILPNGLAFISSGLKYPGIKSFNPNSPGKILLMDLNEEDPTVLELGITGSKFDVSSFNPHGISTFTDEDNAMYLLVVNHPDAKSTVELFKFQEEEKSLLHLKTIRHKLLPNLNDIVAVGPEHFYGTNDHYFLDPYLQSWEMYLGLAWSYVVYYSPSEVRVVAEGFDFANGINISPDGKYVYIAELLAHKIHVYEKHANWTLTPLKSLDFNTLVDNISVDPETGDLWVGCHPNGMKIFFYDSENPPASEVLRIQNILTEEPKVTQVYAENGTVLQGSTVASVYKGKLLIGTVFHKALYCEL

NC(Cc1cc(I)c(Oc2cc(I)c(O)c(I)c2)c(I)c1)C(=O)O (stereo not drawn) [Thyroxine]
IC50 (hCE1 [1]): 1.5 µM
IC50 (hCE2 [2]): 16 µM
Selectivity hCE2/hCE1 (hCE2 [2]; from IC50 values): 0.094
IC50 (hCE3 [3]): 23 µM
IC50 (AADAC): 0.73 µM
IC50 (FAAH [4]): > 100 µM
IC50 (PON1): 2.1 µM

COc1ccc(C(=O)C(=O)c2ccccc2Cl)cc1OC [2-chloro-3’,4’- dimethoxybenzil, 2-chloro-3’,4’-dimethoxybenzil]
IC50 (hCE1 [1]): 2.5 µM
IC50 (hCE3 [3]): > 100 µM
IC50 (AADAC): > 100 µM
IC50 (FAAH [4]): 7.6 µM
IC50 (PON1): 25 µM

COc1ccc2cc(C(C#N)OC(C)=O)ccc2c1 (stereo not drawn) [CMNA, cyano(6-methoxynaphthalen-2-yl)methyl acetate]
hCE1 Specific activity (hCE1 [5]; Table 2, [S] = 50 µM, 37°C, pH 8, estimated 25% purity): 3000 pmol/min/µg
Hydrolysis Specific Activity (hCE1 [5]; Table 6, hCE1): 3,000 pmol/min/µg
hCE2 Specific activity (hCE2 [6]; Table 2, [S] = 50 µM, 37°C, pH 8, estimated 4% purity): 11000 pmol/min/µg
Hydrolysis Specific Activity (hCE2 [6]; Table 6, hCE2): 11,000 pmol/min/µg
hCE3 Specific activity (hCE3 [7]; Table 2, [S] = 50 µM, 37°C, pH 8, estimated 3% purity): 150 pmol/min/µg
Hydrolysis Specific Activity (hCE3 [7]; Table 6, hCE3): 150 pmol/min/µg
FAAH Specific activity (FAAH [8]): 13 pmol/min/µg
LOD for hCE1 (hCE1 [9]; Endpoint mode 1 hour): 0.98 ng
LOQ for hCE1 (hCE1 [9]; Endpoint mode 1 hour): 7.8 ng
LOD for hCE1 (hCE1 [9]; Endpoint mode 4 hours): 3.9 ng
LOD for hCE1 (hCE1 [9]; Endpoint mode 24 hours): 0.06 ng
LOD for hCE1 (hCE1 [9]; [11]): 2.0 ng
LOQ for hCE1 (hCE1 [9]; [11]): 3.9 ng
Rate of background hydrolysis [10]: 20 pmol/min
Hydrolysis Specific Activity (Intestine S9): 74 ± 3 pmol/min/µg
Hydrolysis Specific Activity (Kidney S9): 15 ± 5 pmol/min/µg
Hydrolysis Specific Activity (Liver S9): 180 ± 30 pmol/min/µg
Hydrolysis Specific Activity (Lung S9): 13 ± 1 pmol/min/µg
